Source: PubChem BioAssay (Sanford-Burnham Center for Chemical Genomics)
In the library only some 1.8% were active in any assay of this set; here they are far more common.
DNMT1 inh: blocks human DNA methyltransferase DNMT1; P26358; DNMT1 molecular beacon, Hinp1I cleavage, fluorescence; inhibition (reported as % activation of signal), % at 10 µM; hit rate 0.83% among 360,000; AID 588458; in the data active = inhibition above about 50%
HKDC1 inh: inhibitors of human hexokinase HKDC1; recombinant HKDC1, G6PDH/diaphorase resazurin coupled fluorescence; inhibition, % at 20 µM; hit rate 0.16% among 340,000; AID 493160;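 active = inhibition above about 35% when tested at 20 µM, limit read from the data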;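 note: plate controls were DMSO wells with enzyme for no effect and DMSO wells lacking enzyme for full effect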
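Test system: HK5 enzyme. Quantity: 5 µg/mL HK5 final. Reagent: glucose and ATP substrates. Schedule: 90 min reaction incubation at room temperature, dark. Technique: resazurin-to-resorufin fluorescence via G6PDH and diaphorase coupling, 525/613 nm. Control set: DMSO wells with and without enzyme mix.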
LMPTP block: LMPTP (human) inhibition; P24666; recombinant LMPTP-A, OMFP fluorogenic substrate, fluorescence intensity; inhibition, % at 20 µM; hit rate 0.22% among 360,000; AID 651560;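 active = compounds that cut the enzyme signal by at least half of the control window in the single-dose screen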;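 note: plate controls were DMSO wells with enzyme plus substrate for no effect and substrate without enzyme for full effect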
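Assay system: LMPTP-A phosphatase enzyme | Input: 0.625 nM enzyme | Also added: Fluorogenic phosphatase substrate OMFP at 400 µM final | Compound dosing: One test concentration per compound, 20 µM, with 3% DMSO overall | Schedule: 50 min enzyme reaction at room temperature, protected from light | Signal: Fluorescence intensity | Benchmarks: no-enzyme and uninhibited controls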
Scp-1 inhibitor: inhibitors of human Scp-1 phosphatase. Q9GZU7. Recombinant Scp1, phosphopeptide, malachite green phosphate absorbance. inhibition, % at 20 µM. hit rate 0.88% among 340,000. AID 493091;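 active = inhibition above about 50% at 20 µM, limit read from the data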;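 note: plate controls were DMSO wells with enzyme for no effect and wells lacking enzyme for full effect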
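System: truncated SCP-1 phosphatase (76-261aa); medium: Tris acetate buffer pH 5.5 with MgCl2 and Tween-20; incubation: 45 min room-temperature reaction, 5 min colour, 30 min stabiliser; compound: single 20 µM dose, 1% DMSO; reagent: Phosphorylated 17-residue peptide substrate; read-out: % inhibition at 20 µM; technique: colorimetric free-phosphate detection, absorbance 630 nm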
SUMO1 PPI mod: SUMO1-SIM interaction modulation; inhibition, % at 20 µM; AID 602429; P63165; hit rate 0.33% among 360,000; SUMO1 binding to a labelled peptide, TR-FRET, 1 h; in the data active = inhibition above about 37%
STEP block: STEP (human) phosphatase inhibition; AID 588621; recombinant STEP, OMFP fluorogenic substrate, fluorescence; inhibition, % at 20 µM; hit rate 0.25% among 360,000;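 active = inhibition at 20 µM, scaled per plate between control wells, above about 37%, limit read from the data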;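 note: 0% = DMSO with enzyme and substrate and 100% = substrate only without enzyme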
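medium = Bis-Tris buffer pH 6.0, 2.5 mM DTT, 0.005% Tween 20 | test system = STEP (striatal-enriched tyrosine phosphatase) enzyme, cell-free | measure = normalized % inhibition | compound dosing = 20 µM, 1% DMSO | also added = 25 µM OMFP | schedule = reaction 20 min, ambient temperature | measured by = fluorescence read at 480 nm ex / 540 nm em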
Scp1 confirm: Scp-1 (human) inhibition, single-dose confirmed. recombinant SCP-1 catalytic domain, phosphate release, malachite green absorbance. hit rate 61% among 2,500. shares compounds with Scp-1 inhibitor. inhibition, % at 20 µM;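 note: plate controls were DMSO with enzyme for no effect and buffer wells lacking enzyme for full effect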
Scp-1 MG ctr: colorimetric interference in Scp-1 counter-screen | shares compounds with Scp-1 inhibitor | Colorimetric interference counterscreen, malachite green absorbance 630 nm | apparent inhibition (interference), % at 20 µM | 2,500 tested, under 10 active;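 note: compounds added after enzyme reaction finished so only phosphate colour detection is probed; plate controls were DMSO wells with completed Scp-1 reaction for no effect and substrate wells lacking enzyme for full effect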
Scp-1 Tm shift: binds human Scp-1, shifting its melting temperature; hit rate 25% among 1,500; thermal shift relative to vanadate control, % at 40 µM; Recombinant SCP1, Sypro Orange thermal shift Tm; shares compounds with Scp-1 inhibitor;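 active = substances whose mean melting-temperature shift, as a percentage of the reference inhibitor's shift, reaches about 5.3%, limit read from the data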;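 note: 0% = Tm of DMSO wells and 100% = Tm with sodium orthovanadate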
* hit, by the source's call; . = no result given.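 Rule for the calls, unless noted: active = inhibition of at least 30% at 20 µM; inactive = the rest.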

SMILES	DNMT1 inh	HKDC1 inh	LMPTP block	Scp-1 inhibitor	SUMO1 PPI mod	STEP block	Scp1 confirm	Scp-1 MG ctr	others
Oc1cccc(Nc2ccccc2)c1	-14.6	8.9	0.2	-0.3	2.2	-3.7	.	.
CCCc1n(CC(O)COCC2CC=CCC2)c2ccccc2[n+]1C (stereo not drawn)	-2.7	-7.1	-1.0	66.8*	-3.3	-1.4	10.1	-6.0
O=[N+]([O-])c1ccc(O)c(/C=N/n2cnc3ccccc32)c1	-5.3	-4.4	0.8	-4.9	-21.6	1.1	.	.
O=C(COC(=O)CNC(=O)c1ccccc1)NCc1ccc2c(c1)OCO2	-1.1	-4.5	0.2	67.3*	3.9	-1.0	-16.2	-18.9
O=c1nccc(Nc2ccccc2)[nH]1	-0.2	-3.5	-1.5	-4.5	-0.9	-3.9	.	.
CC(=O)Nc1cccc(NC(=O)CSc2ccc(-c3ccco3)nn2)c1	4.8	9.7	5.4	69.7*	0.1	0.8	0.7	-21.3
O=C(Nc1cccc(Cl)c1)c1csc([C@@H]2O[C@H](CO)[C@H](O)[C@H](O)[C@H]2O)n1	5.0	.	-0.8	.	-1.9	0.5	.	.
COC(=O)c1c(C(=O)OC)c(C)n(Cc2ccco2)c1C	1.5	-4.3	-1.2	2.6	3.8	-7.8	.	.
COc1ccc(C2CC(c3ccc4ccccc4c3OC(C)=O)=NN2C(C)=O)cc1 (stereo not drawn)	-6.7	1.3	2.0	-9.8	-26.2	2.8	.	.
O=C(CSc1n[nH]c(-c2ccncc2)n1)Nc1ccc(Br)cc1	1.0	24.6	-0.5	-5.5	3.7	0.4	.	.
O=C(NNC(=O)c1ccc(NC(=O)c2ccccc2)cc1)Nc1ccccc1	14.1	-3.1	13.6	51.2*	-1.2	5.5	67.0*	-10.6	Scp-1 Tm shift=-11.7
O=C(COC(=O)c1ccc(Cl)c(S(=O)(=O)N2CCCC2)c1)NCc1ccccc1	11.7	-6.3	7.4	50.2*	4.8	9.7	40.9*	-4.0	Scp-1 Tm shift=-0.7
CCCc1n(CC(O)COC2CCCCC2)c2ccccc2[n+]1C (stereo not drawn)	-1.1	-3.9	-0.9	100.3*	1.5	1.2	76.7*	-6.8	Scp-1 Tm shift=-22.5
CCCCn1c(SCC(=O)NCc2ccco2)nnc1-c1ccoc1C	40.7	5.6	0.7	97.2*	21.5	3.1	76.7*	-12.0	Scp-1 Tm shift=-3.0
CCC(C)c1ccc(NC(=S)NC(C)C2CCCO2)cc1 (stereo not drawn)	-3.3	-2.2	0.5	-14.2	-1.5	1.4	.	.
NC(=O)CC(NC(=O)Cc1cccc2ccccc12)c1ccc(NCCc2ccccc2F)c([N+](=O)[O-])c1 (stereo not drawn)	43.3	0.5	2.4	0.6	-8.8	-1.9	.	.
Cc1cc(Cl)ccc1OCC(=O)N[C@@H](Cc1ccccc1)c1nc2ccccc2[nH]1	6.9	5.1	-1.7	85.7*	-2.8	1.4	36.2*	-9.8	Scp-1 Tm shift=-24.2
Nc1c(C(=O)OCC(=O)Nc2cccc([N+](=O)[O-])c2)[nH]c(=O)[nH]c1=O	-2.8	7.5	33.2	66.7*	3.3	9.2	65.4*	-0.8	Scp-1 Tm shift=6.1*
O=C(NNC(=O)c1ccc(-c2ccccc2)cc1)c1ccccc1	48.6	-5.4	30.9	74.3*	2.3	23.6	54.4*	-19.2	Scp-1 Tm shift=5.7*
COC(=O)CN1C(=O)N/C(=C/c2cc(OC)c(OC)cc2C)C1=O	-0.9	-8.1	0.4	-3.0	-3.5	-1.7	.	.
CCc1nc2ccc(C(=O)NCCCN3CCCC3=O)cn2c1N(C)C(=O)Nc1ccccc1OC	0.8	.	-4.6	.	-5.2	1.0	.	.
